Test results taken from ChEMBL document CHEMBL1146380, “Synthesis, antimicrobial activity, and QSAR studies of furan-3-carboxamides” (2007).
≈ marks a conversion by molar mass, not a printed value. Calls of active or inactive are those of the source. No cut-off for these calls is given here.

What was measured:
Candida albicans = test: Antimicrobial activity against Candida albicans ATCC 44373 by broth microdilution method; type: functional
How it was run: (§1)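 Yeasts grown on potato dextrose agar. Inoculum was standardized by McFarland turbidity as for bacteria, into RPMI 1640 broth (M27-A2). DMSO-dissolved compound was tested in twofold dilutions from 320 to 1.25 at 35 °C for 24 h, in duplicate. MIC was the lowest concentration completely inhibiting visible growth. Fungicidal concentration was read by subculturing 20 µL from clear wells on Sabouraud dextrose agar at 35 °C.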

Candida dubliniensis = test: Antimicrobial activity against Candida dubliniensis CBS 7987 by broth microdilution method; type: functional; how it was run: as §1
Nakaseomyces glabratus = test: Antimicrobial activity against Candida glabrata […] by broth microdilution method; type: functional; how it was run: as §1
[1] = system: Cryptococcus deneoformans; test: Antimicrobial activity against Cryptococcus neoformans var.neoformans serotype D ATCC 28952 by broth microdilution method; type: functional
How it was run: (§2)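 Organism grown on potato dextrose agar, with turbidity-standardized inoculum in RPMI 1640 broth (M27-A2). DMSO-dissolved compound was tested in twofold dilutions from 320 to 1.25 at 35 °C, incubated up to 72 h, in duplicate. MIC was the lowest concentration with no visible growth. Cidal concentration was read by subculturing 20 µL from clear wells on Sabouraud dextrose agar, incubated for the same period.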

Saccharomyces cerevisiae = test: Antimicrobial activity against Saccharomyces cerevisiae ATCC 2601 by broth microdilution method; type: functional; how it was run: as §2
Staphylococcus aureus = test: Antimicrobial activity against Staphylococcus aureus ATCC 25923 by broth microdilution method; type: functional
How it was run: (§3)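 Bacteria grown overnight on Mueller–Hinton agar. Colonies were suspended in saline to McFarland turbidity (about 10^8 cfu/mL), diluted 1:100 in saline, then 1:20 in Mueller–Hinton broth, giving 5 · 10^4 cfu/mL per well. DMSO-dissolved compound was tested in twofold dilutions from 320 to 1.25 at 35 °C for 24 h. MIC was the lowest concentration with no visible turbidity (M7-A4). Bactericidal concentration was read by subculturing clear wells on Mueller–Hinton agar.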

Klebsiella pneumoniae = test: Antimicrobial activity against Klebsiella pneumoniae ATCC 1003 by broth microdilution method; type: functional; how it was run: as §3
Escherichia coli = test: Antimicrobial activity against Escherichia coli ATCC 25922 by broth microdilution method; type: functional; how it was run: as §3
[2] = (§4) Antimicrobial activity against Salmonella setubal ATCC 19196 by broth microdilution method; type: functional, Salmonella enterica subsp. enterica serovar Setubal; conditions: Salmonella enterica; how it was run: as §3
[3] = system: Salmonella enterica subsp. enterica serovar Setubal; test: as §4; type: functional; how it was run: as §3
Prototheca zopfii = test: Antimicrobial activity against Prototheca zopfii by broth microdilution method; type: functional; how it was run: as §2
Pseudomonas aeruginosa = test: Antimicrobial activity against Pseudomonas aeruginosa ATCC 27853 by broth microdilution method; type: functional; how it was run: as §3
Rhizopus arrhizus = test: Antimicrobial activity against Rhizopus oryzae isolate by broth microdilution method; type: functional
Sporothrix schenckii = test: Antimicrobial activity against Sporothrix schenckii ATCC 1146 by broth microdilution method; type: functional
Fusarium solani = test: Antimicrobial activity against Fusarium solani isolate by broth microdilution method; type: functional
Aspergillus fumigatus = test: Antimicrobial activity against Aspergillus fumigatus isolate by broth microdilution method; type: functional
Aspergillus flavus = test: Antimicrobial activity against Aspergillus flavus isolate by broth microdilution method; type: functional
Aspergillus niger = test: Antimicrobial activity against Aspergillus niger isolate by broth microdilution method; type: functional
Aspergillus terreus = test: Antimicrobial activity against Aspergillus terreus isolate by broth microdilution method; type: functional
Scedosporium boydii = test: Antimicrobial activity against Pseudallescheria boydii isolate by broth microdilution method; type: functional

MIC (Candida dubliniensis): 320 µg/mL (≈ 1580 µM) | MIC [1]: 320 µg/mL (≈ 1580 µM) | MIC (Staphylococcus aureus): 80 µg/mL (≈ 396 µM) | MIC (Klebsiella pneumoniae): 320 µg/mL (≈ 1580 µM) | MIC (Escherichia coli): 320 µg/mL (≈ 1580 µM) | MIC [2]: 320 µg/mL (≈ 1580 µM) | MIC (Prototheca zopfii): 160 µg/mL (≈ 791 µM) | MIC (Pseudomonas aeruginosa): 320 µg/mL (≈ 1580 µM) | MIC (Rhizopus arrhizus): 320 µg/mL (≈ 1580 µM) | MIC (Sporothrix schenckii): 320 µg/mL (≈ 1580 µM) | MIC (Fusarium solani): 320 µg/mL (≈ 1580 µM) | MIC (Aspergillus fumigatus): 320 µg/mL (≈ 1580 µM) | MIC (Aspergillus niger): 320 µg/mL (≈ 1580 µM) | MIC (Aspergillus terreus): 320 µg/mL (≈ 1580 µM) | MIC (Scedosporium boydii): 320 µg/mL (≈ 1580 µM)
Structure (SMILES): O=C(NCc1ccncc1)c1ccoc1
Activity (Candida albicans): inactive | MFC (Candida dubliniensis): 320 µg/mL (≈ 1580 µM) | Activity (Nakaseomyces glabratus): inactive | MFC [1]: 320 µg/mL (≈ 1580 µM) | Activity (Saccharomyces cerevisiae): inactive | MBC (Staphylococcus aureus; read-out: MFC): 320 µg/mL (≈ 1580 µM) | Activity (Klebsiella pneumoniae): inactive | Activity (Escherichia coli): inactive | Activity [3]: inactive | MFC (Prototheca zopfii): 160 µg/mL (≈ 791 µM) | Activity (Pseudomonas aeruginosa): inactive | MFC (Rhizopus arrhizus): 320 µg/mL (≈ 1580 µM) | MFC (Sporothrix schenckii): 320 µg/mL (≈ 1580 µM) | Activity (Fusarium solani): inactive | Activity (Aspergillus fumigatus): inactive | Activity (Aspergillus flavus): inactive | MFC (Aspergillus niger): 320 µg/mL (≈ 1580 µM) | MFC (Aspergillus terreus): 320 µg/mL (≈ 1580 µM) | MFC (Scedosporium boydii): 320 µg/mL (≈ 1580 µM)
